Yeast superoxide: lowers age-related superoxide in aged yeast cells; S. cerevisiae aged cells, superoxide DHE fluorescence; stronger effect = lower value; superoxide response (% of plate mean), % at 10 µM; 0.18% of 330,000 active; AID 2690;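 active means superoxide response under a set limit, about three screen SD below normal, cut at about 65% in these data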;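 further: yeast aged for seven days with compound at 30 °C before DHE staining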
Rce1 inhib: yeast Ras-converting enzyme inhibition; Q03530; yeast membranes, quenched prenylated peptide cleavage fluorescence; calls only; 0.27% of 290,000 active; AID 2563;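 active means fall in fluorescence gain of 50% or more versus controls, with final raw signal at or below 3038400; inconclusive means same 50% fall but final raw signal above 3038400; inactive means fall in fluorescence gain under 50%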
Target sequence (Q03530 whole entry, looked up): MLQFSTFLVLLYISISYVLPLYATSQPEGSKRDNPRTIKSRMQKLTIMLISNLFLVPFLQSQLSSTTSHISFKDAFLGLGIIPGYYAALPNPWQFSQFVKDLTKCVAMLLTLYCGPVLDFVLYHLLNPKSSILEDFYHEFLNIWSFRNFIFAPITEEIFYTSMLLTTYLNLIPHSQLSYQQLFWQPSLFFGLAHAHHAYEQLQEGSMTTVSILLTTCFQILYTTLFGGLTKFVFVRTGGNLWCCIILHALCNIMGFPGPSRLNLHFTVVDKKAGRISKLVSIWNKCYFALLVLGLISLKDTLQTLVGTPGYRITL
proKLK7 act: activates the human kallikrein-7 zymogen. P49862. purified proKLK7, EDANS-DABCYL substrate fluorescence; 100% is mature enzyme control, 0% vehicle. activation, % at 7 µM. 0.9% of 370,000 active;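 active means activation above the mean of all tested compounds plus 3 SD, computed per campaign excluding outliers beyond control limits, cut at about 13% in these data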
T cell modulator: T cell immune modulators affecting CD8 T cell-vesicle binding; 2C CD8+ T cell-vesicle binding, flow cytometry; stronger effect = lower value; response (vesicle binding), % at 7 µM; 0.068% of 330,000 active; AID 2052;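 active means response, share of CD8 T cells binding vesicles, and their 90th percentile fluorescence all below set limits, cut at about 80% in these data, passing the limit was not always enough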;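 further: values below 100% mean blocked vesicle binding to the CD8+ T cells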
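Read-out – percent CD8+ FL2 mean versus row control · System – murine 2C transgenic CD8+ T lymphocytes · Times – 1.5 h cell–vesicle binding at 37 °C, then 20 min icy labelling · Control set – naked vesicles low, QL9 vesicles with vehicle high · Detection – cytometric PE anti-B7-1 and Alexa647 anti-CD8 signals after 1% paraformaldehyde fixation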
V-ATPase pHluor: yeast V-ATPase proton transport regulation by pHLuorin | S. cerevisiae, pHLuorin cytosolic pH fluorescence | response, % at 10 µM | 0.37% of 350,000 active | AID 504577; in the data active means response mostly above about 7.3%, no sharp cut-off; inactive means mostly below about 5.4%; further: actives read high
MIN6 prolif: inducers of beta-cell replication in MIN6 cells. MIN6 cells proliferation, ATPlite luminescence, 48 h; cells starved in 0.2% serum; 100% = growth in 10% serum. AID 2380. proliferation, % at 10 µM. 0.29% of 330,000 active;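 active means compounds whose signal lies at least 3.5 SD above the mean of all wells on their plate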
proKLK7 act conf: confirmation of human kallikrein-7 zymogen activators | purified proKLK7, EDANS-DABCYL substrate fluorescence; scaled: vehicle 0, mature enzyme 100 | shares compounds with proKLK7 act | activation, % at 7 µM | 68% of 3,200 active;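 active means activation, as change over the incubation, above the mean of all tested compounds plus 3 SD, cut at about 13% in these data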
EDANS-DABCYL int: counter-screen for kallikrein-7 activators: EDANS-DABCYL optical interference; EDANS-DABCYL substrate fluorescence interference, no enzyme, 4 h; solvent 0%, active enzyme control 100%; activation, % at 7 µM; 80% of 3,200 active; shares compounds with proKLK7 act;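 active means activation above the all-compound mean plus 3 SD, ignoring values outside control-based bounds, cut at about 4.8% in these data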;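 further: value is the 4 h activation minus the activation read at time zero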
Numbers stand for hits; - = inactive; ? = inconclusive; . = no result shown. Rows were chosen to be rich in hits. Some 1.9% of all compounds tested hit in one or more screens of this group.

SMILES	Yeast superoxide	Rce1 inhib	proKLK7 act	T cell modulator	V-ATPase pHluor	MIN6 prolif	proKLK7 act conf	EDANS-DABCYL int
O=C1N2CCc3ccccc3C2CS(=O)(=O)N1Cc1ccc(F)cc1 (stereo unspecified)	.	.	-	.	.	.	.	.
CN(CC(=O)Nc1ccc(F)cc1)C(=O)CN1C(=O)NC2(CCCc3ccccc32)C1=O (stereo unspecified)	-	-	-	-	-	-	.	.
O=C(O)CSCC(=O)N1N=C2/C(=C/c3ccccc3)CCCC2C1c1ccccc1 (stereo unspecified)	-	.	-	-	-	-	.	.
COC(=O)CSc1ccccc1C(=O)OC	-	-	54.9	-	-	-	83.6	82.9
COC(=O)[C@]12C[C@H](CC(=O)N3CCSCC3)C(=O)N(Cc3ccccc3)C1=C[C@H](COCc1ccccc1)O[C@@H]2C	.	.	-	.	.	.	.	.
O=C(Nc1ccc(Cl)cc1)c1csc([C@@H]2C[C@H](O)[C@@H](CO)O2)n1	.	.	-	.	.	.	.	.
Cc1coc2c1c(C)cc1oc(=O)c(CC(=O)NCCC(=O)O)c(C)c12	-	-	30.2	-	-	-	63.5	74.8
CC[C@@H]1C(c2ccccc2)=NN(c2ccccc2)[C@H]1C(=O)N1CCOC1=O	-	.	186.8	.	-	.	161.1	131.2
Cc1ccc(C2(C)NC(=O)N(CC(=O)N(Cc3ccccc3)C(C)(C)C)C2=O)cc1 (stereo unspecified)	-	-	-	-	-	-	.	.
COc1ccc(OC)c(NC(=O)COC(=O)CCc2nc3ccccc3c(=O)[nH]2)c1	-	.	-	-	-	-	.	.
Cc1cccc(NC(=S)NNC(=S)NC2CCCCC2)c1C	-	-	27.6	-	-	-	-	-
CCSCCCn1[nH]c2ccccc2c1=O	.	.	-	.	-	.	.	.
COc1ccc(OC)c(C(c2c(C)[nH][nH]c2=O)c2c(C)[nH][nH]c2=O)c1	-	-	13	-	-	-	20	20
Nn1c(SCC(=O)Nc2ccccc2-c2ccccc2)nnc1-c1cc(-c2ccc(F)cc2)n[nH]1	.	.	-	.	.	.	.	.
CS(=O)(=O)Nc1ccccc1C(=O)OCC(=O)NCc1cccs1	-	.	-	-	-	-	.	.
Cc1ccc(-c2cnc(-c3ccncc3)o2)cc1	-	-	74	-	-	-	65	70
COc1ccccc1OCC(=O)Nc1ccc2c(c1)OCCO2	-	-	-	-	-	-	.	.
C[C@@H]1CNC(=O)c2c(C(=O)N(C)Cc3ccccc3)ncn21	.	.	-	.	.	.	.	.
Cc1cc(C)c(C#N)c(SCC(=O)Nc2nonc2N)n1	-	.	40.5	-	-	-	74.5	71.5
COc1cc(N/C(N)=N/c2nc(C)cc(C)n2)cc(OC)c1	-	.	14	-	-	-	-	-
O=C(O)CSc1nnnn1C1CCCCC1	-	-	-	-	-	-	.	.
COC(=O)Cc1c(C)c2ccc(OCC(=O)N3CCC(C)CC3)c(C)c2oc1=O	-	-	-	-	-	-	.	.
CCc1c(C)c2ccc(O)c(CN3CCCC3)c2oc1=O	-	?	38	-	-	-	59	63
O=C(O)C1OC1(c1ccccc1Cl)c1ccccc1Cl (stereo unspecified)	.	.	-	.	-	.	.	.
COc1cccc(OC)c1C(=O)Nc1nc2cc3c(cc2s1)OCO3	-	-	19	-	-	-	-	-
Nc1ccc2nc3c(=O)n(C4CCCCC4)c(=O)[nH]c3nc2c1	-	-	14	-	-	-	-	7.6
Cc1ccc(NC(=O)COc2ccccc2C#N)cc1S(=O)(=O)N1CCCCCC1	-	.	-	-	-	-	.	.
CCCCn1c(SCC(=O)NC2CCCC2)nnc1-c1ccco1	-	-	-	-	-	-	.	.
Cc1cc(C)cc(C(=O)OCCCN(C)C2CN(Cc3cn(Cc4ccccc4F)nn3)S(=O)(=O)C2)c1 (stereo unspecified)	.	.	-	.	.	.	.	.
COc1ccc(CCNC(=O)COC(=O)c2ccccc2NCCO)cc1OC	-	-	18.8	-	-	-	26.2	33.6

Source: PubChem (several laboratories)
